Each structure is given as a SMILES string.

The species named for one assay is Rattus norvegicus. Kind of assay: Inhibition of rat ventricular muscle strip contractility. The assay is classed as functional. The note with it: Muscle tissue. Put shortly:
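Rat right ventricular muscle strips were held in water-jacketed baths of Krebs-Henseleit solution at 30 °C, aerated with O2-CO2 (95:5), at 0.5 g resting tension. Contraction was evoked by electrical stimulation and recorded on a polygraph. IC50 was taken from inhibition of contraction, using three to five experiments.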
As to `CC1CCC2(O)C3(C)CC4(O)OC2(C1O)C1(O)C3(O)C(OC(=O)c2ccc[nH]2)C(O)(C(C)C)C41C` (centres undefined), the IC50 was determined as 34 nM.

The species named for another assay is Rattus norvegicus. Put plainly: Potency relative to ryanodine inhibiting rat ventricular muscle strip contractility. Format: functional, Muscle tissue.
Details: not given
Put shortly: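 Right ventricular muscle strips from rat suspended in Krebs-Henseleit solution at 30 °C, aerated O2-CO2 95:5; resting tension 0.5 g. Contraction evoked by electrical stimulation was recorded and its inhibition measured. IC50 values are expressed relative to ryanodine; three to five experiments.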
On to `C=C1CCC2(O)C3(C)CC4(O)OC25C1OP(=O)(NC)OC51C3(O)C(OC(=O)c2ccc[nH]2)C(O)(C(C)C)C41C` (centres undefined), for which the Potency was less than 3.5. For `CC1CCC2(O)C3(OC4(O)CC2(C)C2(O)C(OC(=O)c5ccc[nH]5)C(O)(C(C)C)C4(C)C23)C1O` (centres undefined), the Potency came out at 64. As to `C=C1CCC23OB(c4ccsc4)OC45C(OC(=O)c6ccc[nH]6)C(O)(C(C)C)C6(C)C(O)(CC24C)OC3(C1O)C56O` (centres undefined), the Potency is 52. As to `C=C1CCC23OB(C)OC45C(OC(=O)c6ccc[nH]6)C(O)(C(C)C)C6(C)C(O)(CC24C)OC3(C1O)C56O` (centres undefined), the Potency worked out at 100.

For `CC1CCC2(O)C3(C)CC4(O)OC2(C1O)C1(O)C3(O)C(OC(=O)c2ccc[nH]2)C(O)(C(C)C)C41C` (centres undefined), the Potency is on record as 100. The same measure, in the same setting: to `C=C1CCC23OB(CC)OC45C(OC(=O)c6ccc[nH]6)C(=C(C)C)C6(C)C(O)(CC24C)OC3(C1O)C65O` (centres undefined) belongs 26.

The molecule `CC1CCC2(O)C3(C)CC4(O)OC2(C1O)C1(O)C3(O)C(OC(=O)c2ccc[nH]2)C(O)(C(C)(C)O)C41C` (centres undefined) came in with a Potency of 26.

Turning to `C=C1CCC23OB(O)OC45C(OC(=O)c6ccc[nH]6)C(O)(C(C)C)C6(C)C(O)(CC24C)OC3(C1O)C56O` (centres undefined), the Potency was 28. The molecule `CC1CCC2(O)C3(OC4(O)CC2(C)C2(NO)C(OC(=O)c5ccc[nH]5)C(O)(C(C)C)C4(C)C23)C1O` (centres undefined) registered a Potency of 4.9. The molecule `CONC12C(OC(=O)c3ccc[nH]3)C(O)(C(C)C)C3(C)C1C14OC3(O)CC2(C)C1(O)CCC(C)C4O` (centres undefined) yielded a Potency of less than 1.1. As to `C=C1CCC2(O)C3(C)CC4(O)OC2(C1O)C1(O)C3(O)C(OC(=O)c2cccn2C)C(O)(C(C)C)C41C` (centres undefined), the Potency stood at 100. In the case of `CC1CCC2(O)C3(C)CC4(O)OC2(C1O)C1(O)C3(O)C(OC(=O)c2ccc[nH]2)C2(OC2(C)C)C41C` (stereo in doubt; 25), the Potency worked out at 24. Regarding `CC1CCC2(O)C3(C)CC4(O)OC2(C1O)C1(O)C3(O)C(OC(=O)c2ccc[nH]2)C2(OC2(C)C)C41C` (stereo in doubt; 26), the Potency came to 3.4.

A word on the IC50: it is the concentration at which inhibition is half-maximal. The low end stands for higher potency, the high end for lower potency.

These data come from ChEMBL document CHEMBL1129786, “Ryanodine action at calcium release channels. 1. importance of hydroxyl substituents” (J Med Chem, 1996).
